Source: ChEMBL document CHEMBL5252513, “Identification of a Benzoisoxazoloazepine Inhibitor (CPI-0610) of the Bromodomain and Extra-Terminal (BET) Family as a Candidate for Human Clinical Trials” (J Med Chem, 2016)
Active and inactive are the calls of the source. The rule behind the calls is not given here.

Assays:
[1] = Toxicity in rat assessed as GI mucosal ulceration at 2 to 20 mg/kg,po QD consecutive for 14 days followed by 2 weeks recovery period; type: organism-based; conditions: in vivo, 336 h, dose 2-20 mg/kg, time 14 day
Procedure, shortened: (§1)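 Oral suspension given once daily for 14 consecutive days (rat 2, 6, 20 mg/kg; dog 2, 4, 6 mg/kg) in dose range-finding and GLP repeat-dose studies, GLP arms with an added 2-week recovery period; histopathology and clinical pathology findings recorded.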

[2] = target: T1, SWI/SNF-related matrix-associated actin-dependent regulator of chromatin subfamily A member 4 (Homo sapiens, UniProt P51532); test: Displacement of biotinylated JQ1 from BRG1 bromodomain (unknown origin) incubated for 20 mins by AlphaLISA assay
[3] = system: MV4-11; test: Antitumor activity against human MV4-11 cells xenografted in BALB/c mouse assessed as modest tumor growth inhibition at 10 mg/kg,sc BID for 28 days; type: functional, organism-based; conditions: time 28.0 day
[4] = Protein binding in human plasma; type: ADME, cell-free; conditions: read-out: PPB (converted)
[5] = Clearance in dog assessed as liver blood flow at 0.5 mg/kg,iv; type: ADME, organism-based, Canis lupus familiaris; conditions: in vivo
[6] = AUC (0 to infinity) in rat at 5 mg/kg,po; type: ADME, organism-based; set-up: dose 5 mg/kg, route po; conditions: in vivo
[7] = Tmax in dog at 2.5 mg/kg,po; type: ADME, organism-based, Canis lupus familiaris; conditions: in vivo
[8] = Protein binding in rat plasma; type: ADME, cell-free; conditions: read-out: PPB (converted)
[9] = Tmax in mouse at 30 mg/kg,po; type: ADME, organism-based; conditions: in vivo
[10] = Toxicity against BALB/c mouse plasma xenografted with human MV4-11 cells assessed as body weight loss at 30 mg/kg,po BID for 28 days; type: organism-based; conditions: in vivo, 672 h, time 28 day
Procedure, shortened: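 Body weight change (%) followed in MV-4-11 AML mouse xenograft during 28 days of oral single-agent dosing (30 mg/kg once or twice daily, 60 mg/kg once daily), vehicle PO BID as control.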

[11] = Unbound AUC in dog at 2.5 mg/kg,po; type: ADME, organism-based, Canis lupus familiaris; conditions: in vivo
[12] = Toxicity in dog assessed as GI mucosal atrophy at 2 to 6 mg/kg,po QD consecutive for 14 days followed by 2 weeks recovery period; type: organism-based, Canis lupus familiaris; conditions: in vivo, 336 h, dose 2-6 mg/kg, time 14 day; procedure, shortened: as §1
[13] = target: T1, SWI/SNF-related matrix-associated actin-dependent regulator of chromatin subfamily A member 4; test: Binding affinity to BRG1 bromodomain (unknown origin) incubated for 60 mins by TR-FRET assay
[14] = system: MV4-11; test: Antitumor activity against human MV4-11 cells xenografted in BALB/c mouse assessed as complete tumor growth inhibition at 10 mg/kg,sc BID in presence of doxorubicin at 2 mg/kg,iv BIW for 28 days; type: functional, organism-based; conditions: time 28.0 day
[15] = Toxicity in dog assessed as to mild to moderate hyperglycemia at 2 to 6 mg/kg,po QD consecutive for 14 days followed by 2 weeks recovery period; type: organism-based, Canis lupus familiaris; conditions: in vivo, 336 h, dose 2-6 mg/kg, time 14 day; procedure, shortened: as §1
[16] = AUC (0 to infinity) in mouse at 10 mg/kg,sc; type: ADME, organism-based; set-up: dose 10 mg/kg, route sc; conditions: in vivo
[17] = Tmax in mouse at 10 mg/kg,sc; type: ADME, organism-based; conditions: in vivo
[18] = target: T2, Peregrin (Homo sapiens, UniProt P55201); test: Binding affinity to BRPF1 bromodomain (unknown origin) incubated for 60 mins by TR-FRET assay
T2 sequence (P55201 whole entry): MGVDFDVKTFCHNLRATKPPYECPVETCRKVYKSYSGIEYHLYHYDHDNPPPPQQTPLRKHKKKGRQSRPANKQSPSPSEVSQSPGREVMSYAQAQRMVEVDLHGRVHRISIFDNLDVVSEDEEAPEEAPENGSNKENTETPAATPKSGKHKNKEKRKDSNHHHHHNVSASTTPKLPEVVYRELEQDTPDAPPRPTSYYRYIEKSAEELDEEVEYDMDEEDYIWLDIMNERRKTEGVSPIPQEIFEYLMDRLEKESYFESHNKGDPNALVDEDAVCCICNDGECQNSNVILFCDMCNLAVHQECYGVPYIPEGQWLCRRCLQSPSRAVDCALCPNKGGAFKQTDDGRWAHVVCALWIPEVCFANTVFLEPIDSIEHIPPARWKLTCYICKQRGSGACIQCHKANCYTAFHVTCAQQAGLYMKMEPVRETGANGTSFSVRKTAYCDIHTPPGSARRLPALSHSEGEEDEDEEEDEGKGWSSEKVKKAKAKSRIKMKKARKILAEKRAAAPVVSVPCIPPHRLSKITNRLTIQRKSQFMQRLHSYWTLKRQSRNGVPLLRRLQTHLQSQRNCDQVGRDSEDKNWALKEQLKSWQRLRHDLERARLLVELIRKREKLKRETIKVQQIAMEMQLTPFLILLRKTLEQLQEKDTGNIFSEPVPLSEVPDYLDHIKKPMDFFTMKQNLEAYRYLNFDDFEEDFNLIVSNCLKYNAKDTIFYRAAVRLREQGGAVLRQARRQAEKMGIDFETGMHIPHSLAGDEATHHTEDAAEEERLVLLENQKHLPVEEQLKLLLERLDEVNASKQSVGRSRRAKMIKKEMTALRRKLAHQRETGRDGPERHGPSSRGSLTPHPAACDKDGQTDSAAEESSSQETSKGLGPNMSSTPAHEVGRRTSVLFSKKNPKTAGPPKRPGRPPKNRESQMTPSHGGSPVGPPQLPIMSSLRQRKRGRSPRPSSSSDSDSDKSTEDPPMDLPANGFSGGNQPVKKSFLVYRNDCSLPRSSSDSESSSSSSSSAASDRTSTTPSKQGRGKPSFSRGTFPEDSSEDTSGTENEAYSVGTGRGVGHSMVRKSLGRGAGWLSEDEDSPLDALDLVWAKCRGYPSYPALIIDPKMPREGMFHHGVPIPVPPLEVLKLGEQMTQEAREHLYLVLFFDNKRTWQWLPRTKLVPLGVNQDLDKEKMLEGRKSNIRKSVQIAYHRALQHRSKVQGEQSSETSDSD

[19] = Unbound clearance in dog at 0.5 mg/kg,iv; type: ADME, organism-based, Canis lupus familiaris; conditions: in vivo
[20] = Toxicity in dog assessed as lymphoid depletion at 2 to 6 mg/kg,po QD consecutive for 14 days followed by 2 weeks recovery period; type: organism-based, Canis lupus familiaris; conditions: in vivo, 336 h, dose 2-6 mg/kg, time 14 day; procedure, shortened: as §1
[21] = Unbound clearance in rat at 1 mg/kg,iv; type: ADME, organism-based; conditions: in vivo
[22] = Toxicity in dog assessed as GI mucosal ulceration at 2 to 6 mg/kg,po QD consecutive for 14 days followed by 2 weeks recovery period; type: organism-based, Canis lupus familiaris; conditions: in vivo, 336 h, dose 2-6 mg/kg, time 14 day; procedure, shortened: as §1
[23] = Cmax in dog at 2.5 mg/kg,po; type: ADME, organism-based, Canis lupus familiaris; set-up: dose 2.5 mg/kg, route po; conditions: in vivo
[24] = Toxicity against BALB/c mouse plasma xenografted with human MV4-11 cells assessed as body weight loss at 10 mg/kg,sc BID in presence of doxorubicin at 2 mg/kg,iv BIW for 28 days; type: organism-based; conditions: in vivo, 672 h, time 28 day
Procedure, shortened: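 MV-4-11 acute myeloid leukemia mouse xenograft; BET inhibitor given subcutaneously 10 mg/kg twice daily, doxorubicin 2 mg/kg IV twice weekly, alone or combined, for 28 days; body weight change (%) tracked over treatment against vehicle.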

[25] = target: Histone acetyltransferase KAT2B (Homo sapiens, UniProt Q92831); test: Binding affinity to PCAF bromodomain (unknown origin) incubated for 60 mins by TR-FRET assay
[26] = Half life in human patient with progression lymphoma at 300 mg,po QD consecutively for 14 days; type: ADME; conditions: in vivo, time 14 day
[27] = Initial unbound plasma concentration in human patient with progression lymphoma at 300 mg,po QD and measured after 24 hrs; type: ADME; conditions: in vivo

T1 sequence (P51532 whole entry): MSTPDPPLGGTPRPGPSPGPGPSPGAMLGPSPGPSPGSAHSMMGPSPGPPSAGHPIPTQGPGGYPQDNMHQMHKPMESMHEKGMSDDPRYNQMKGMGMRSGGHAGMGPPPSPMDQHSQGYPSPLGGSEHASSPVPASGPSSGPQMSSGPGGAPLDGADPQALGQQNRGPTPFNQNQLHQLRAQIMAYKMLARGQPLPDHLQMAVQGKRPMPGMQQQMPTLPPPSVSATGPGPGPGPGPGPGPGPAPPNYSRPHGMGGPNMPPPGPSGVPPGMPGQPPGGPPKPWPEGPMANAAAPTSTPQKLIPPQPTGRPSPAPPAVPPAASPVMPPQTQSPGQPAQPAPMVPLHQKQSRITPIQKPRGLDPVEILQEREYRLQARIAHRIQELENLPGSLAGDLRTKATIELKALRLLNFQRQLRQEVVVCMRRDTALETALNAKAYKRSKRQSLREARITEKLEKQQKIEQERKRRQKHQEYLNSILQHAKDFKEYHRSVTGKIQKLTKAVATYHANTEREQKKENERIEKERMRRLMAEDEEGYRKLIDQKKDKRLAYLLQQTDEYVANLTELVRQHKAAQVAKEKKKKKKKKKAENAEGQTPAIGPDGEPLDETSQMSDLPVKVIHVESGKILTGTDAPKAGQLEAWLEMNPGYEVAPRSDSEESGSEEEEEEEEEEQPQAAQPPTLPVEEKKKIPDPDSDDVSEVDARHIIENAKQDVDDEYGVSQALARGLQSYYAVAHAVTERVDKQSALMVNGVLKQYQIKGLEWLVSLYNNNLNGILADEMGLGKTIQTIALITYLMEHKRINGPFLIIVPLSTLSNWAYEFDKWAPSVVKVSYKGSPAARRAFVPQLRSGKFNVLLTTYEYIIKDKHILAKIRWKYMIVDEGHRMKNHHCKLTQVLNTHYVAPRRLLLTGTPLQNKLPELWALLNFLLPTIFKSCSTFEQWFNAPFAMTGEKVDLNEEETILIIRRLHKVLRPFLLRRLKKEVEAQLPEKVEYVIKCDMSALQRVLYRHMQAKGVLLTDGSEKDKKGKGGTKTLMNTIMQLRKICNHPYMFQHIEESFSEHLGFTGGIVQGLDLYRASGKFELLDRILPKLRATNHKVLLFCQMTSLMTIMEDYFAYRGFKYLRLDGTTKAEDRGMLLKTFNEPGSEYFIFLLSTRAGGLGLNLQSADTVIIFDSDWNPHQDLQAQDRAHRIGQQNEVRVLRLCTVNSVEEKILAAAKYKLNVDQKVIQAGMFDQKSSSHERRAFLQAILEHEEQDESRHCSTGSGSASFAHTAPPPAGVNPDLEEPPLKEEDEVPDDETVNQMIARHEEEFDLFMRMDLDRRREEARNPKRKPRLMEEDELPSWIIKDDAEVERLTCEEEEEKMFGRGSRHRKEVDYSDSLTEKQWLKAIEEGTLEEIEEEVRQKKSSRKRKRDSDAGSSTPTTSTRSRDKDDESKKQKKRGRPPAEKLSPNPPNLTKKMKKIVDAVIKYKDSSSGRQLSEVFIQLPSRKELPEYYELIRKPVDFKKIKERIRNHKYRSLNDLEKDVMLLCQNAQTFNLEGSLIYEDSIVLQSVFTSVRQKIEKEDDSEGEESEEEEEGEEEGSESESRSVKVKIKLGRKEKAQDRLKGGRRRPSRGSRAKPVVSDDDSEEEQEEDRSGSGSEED
Chain of Histone acetyltransferase KAT2B (Q92831 whole entry): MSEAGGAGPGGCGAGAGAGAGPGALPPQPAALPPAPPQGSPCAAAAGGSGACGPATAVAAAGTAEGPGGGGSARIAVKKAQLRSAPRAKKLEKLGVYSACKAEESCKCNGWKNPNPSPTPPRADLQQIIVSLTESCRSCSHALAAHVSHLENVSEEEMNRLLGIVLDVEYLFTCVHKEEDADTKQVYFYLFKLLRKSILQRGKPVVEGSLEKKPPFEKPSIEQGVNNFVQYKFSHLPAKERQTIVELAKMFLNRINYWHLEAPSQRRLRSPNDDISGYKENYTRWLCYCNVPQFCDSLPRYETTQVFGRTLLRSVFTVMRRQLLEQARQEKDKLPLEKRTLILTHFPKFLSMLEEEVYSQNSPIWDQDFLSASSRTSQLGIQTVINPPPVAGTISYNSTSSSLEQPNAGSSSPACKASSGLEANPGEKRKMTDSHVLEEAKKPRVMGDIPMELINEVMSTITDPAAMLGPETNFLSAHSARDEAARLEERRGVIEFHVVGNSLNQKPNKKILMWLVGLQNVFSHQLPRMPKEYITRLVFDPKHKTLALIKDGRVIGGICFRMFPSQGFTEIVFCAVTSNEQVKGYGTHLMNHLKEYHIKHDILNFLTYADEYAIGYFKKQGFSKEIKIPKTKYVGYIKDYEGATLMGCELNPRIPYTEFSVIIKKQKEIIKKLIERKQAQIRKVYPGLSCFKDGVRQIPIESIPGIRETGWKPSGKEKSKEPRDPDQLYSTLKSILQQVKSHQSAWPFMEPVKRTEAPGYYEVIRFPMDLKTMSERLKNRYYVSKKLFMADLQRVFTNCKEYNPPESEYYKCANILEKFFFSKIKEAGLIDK

Which Activity [1] does the source give for Cc1noc2c1-c1ccccc1C(c1ccc(Cl)cc1)=N[C@H]2CC(N)=O [PELABRESIB] here?
Its Activity is “Toxic”.

And the IC50 [2]?
The IC50 was > 20 µM.

What about the Activity [3] of the same molecule?
Its Activity is “Active”.

And the fraction unbound [4]?
Its fraction unbound is 0.05.

What about the QH [5] of the same molecule?
Its QH is 6%.

What about the AUC(0-inf) [6] of the same molecule?
Its AUC(0-inf) is 9.1 µM·h.

What about the Tmax [7] of the same molecule?
The Tmax was 1.3 h.

What about the fraction unbound [8] of the same molecule?
The fraction unbound was 0.07.

What about the Tmax [9] of the same molecule?
The Tmax was 0.42 h.

And the Activity [10]?
The Activity was “Non-Toxic”.

What about the fAUC [11] of the same molecule?
The fAUC was 1.1 µM·h.

And the Activity [12]?
Its Activity is “Toxic”.

What about the IC50 [13] of the same molecule?
Its IC50 is > 20 µM.

What about the Activity [14] of the same molecule?
Its Activity is “Active”.

What about the Activity [15] of the same molecule?
Its Activity is “Toxic”.

And the AUC(0-inf) [16]?
Its AUC(0-inf) is 49 µM·h.

What about the Tmax [17] of the same molecule?
Its Tmax is 1.3 h.

And the IC50 [18]?
Its IC50 is > 20 µM.

And the CL free [19]?
Its CL free is 46.7 mL/min/kg.

What about the Activity [20] of the same molecule?
Its Activity is “Toxic”.

And the CL free [21]?
Its CL free is 283 mL/min/kg.

And the Activity [22]?
Its Activity is “Toxic”.

What about the Cmax [23] of the same molecule?
The Cmax was 2900 nM.

What about the Activity [24] of the same molecule?
The Activity was “Non-Toxic”.

And the IC50 [25]?
The IC50 was > 20 µM.

What about the half-life [26] of the same molecule?
The half-life was 23 h.

What about the “C0(unbound)” value [27] of the same molecule?
Its value is 11 nM.
